AF4-AF9 inh: MLL-AF4/AF9 protein interaction inhibition. P42568. AID 651704. 350,000 compounds, 0.47% hits. inhibition, % at 10 µM. AlphaScreen, biotin-AF4 peptide binding to FLAG-AF9;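 active = every replicate reaching a set inhibition limit, whatever the replicate mean, cut at about 25% in these data; inconclusive = mean inhibition reaches that limit but some replicates miss it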
ERAP1 inh: inhibitors of human ERAP1 aminopeptidase. AID 652197. 340,000 compounds, 0.15% hits. Q9NZ08. recombinant ERAP1, Leu-AMC fluorescence, 60 min. inhibition, % at 10.7 µM;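 active = mean replicate inhibition of at least 30%, or all replicates individually reaching that 30% level; inactive = mean below 30% and not every replicate reaching it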
SIRT5 block: sirtuin-5 (human) deacylase inhibition | Q9NXA8 | inhibition, % at 15 µM | 330,000 compounds, 1.1% hits | Purified SirT5, succinyl-peptide AMC, trypsin-coupled fluorescence | AID 652115; in the data active = inhibition above about 15%; inconclusive = no clear call, values can overlap the other calls
S100A4 MyoIIA: inhibitors of human S100A4 binding to myosin IIA peptide; P26447; S100A4/TAMRA-MyoIIA peptide fluorescence polarization; inhibition, % at 10.7 µM; 360,000 compounds, 0.14% hits;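 active = mean inhibition of at least 70% across replicates, with every replicate also reaching that level; inconclusive = mean inhibition reaches 70% but some replicates fall short; inactive = mean inhibition below 70%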
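System – human S100A4 monomer protein, biochemical binding assay · Buffer or medium – Calcium-containing HEPES buffer, pH 7.2 · Timing – 5 min between mix addition and reading · Also added – TAMRA-labelled myosin IIA heavy-chain peptide probe, 5 nM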
E-selectin induc: induces E-selectin expression in human endothelial cells; P16581; HUVEC E-selectin immunofluorescence imaging; normalized: neutral wells 0, TNF-alpha wells 100; 260,000 compounds, 0.37% hits; activation, % at 7.58 µM;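 active = mean E-selectin-positive cell signal at least 10% of the positive control, reached in at least 60% of replicates, without over 20% cell loss; inconclusive = no rule given, readout overlaps actives, possibly toxicity-flagged; inactive = the rest, including those meeting only one limit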
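Test system – human umbilical vein endothelial cells (HUVEC), E-selectin induction · Input – 3,000 HUVEC seeded per well · Buffer or medium – EGM-2, gelatin · Compound dosing – single-point compound dose · Detection – immunofluorescence imaging · Measure – percent E-selectin-positive cells · Controls – TNF-alpha high, DMSO low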
Ecoli rRNA inh: inhibits bacterial ribosomal RNA function over humanized ribosomes; E. coli WT GFP vs humanized-ribosome RFP mutants, fluorescence, 24 h; hits give low values; DMSO median 0, no signal -100; GFP signal change (wild-type ribosome), % (concentration not given with the values); 350,000 compounds, 1.6% hits; AID 720706;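 active = significant combined selectivity score with lowered wild-type GFP, culture density cut under 30%, mutant RFP and density less affected; inactive = any of these conditions unmet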
Hits are given with their value; n = inactive; u = inconclusive; x = no result given. A selection: hits, their analogues and other compounds. The true share with any hit is near 3.4%.

SMILES	AF4-AF9 inh	ERAP1 inh	SIRT5 block	S100A4 MyoIIA	E-selectin induc	Ecoli rRNA inh
Cn1c(=O)c([N+](=O)[O-])c(NCCCn2ccnc2)c2ccccc21	n	x	x	n	74	n
O=S(=O)(c1ccc(F)cc1)N1CCCCN2[C@H](CO)[C@H](c3ccc(-c4ccccc4F)cc3)[C@@H]2C1	n	n	20.0	n	x	x
COc1ccc(NC(=O)N(C)C[C@@H]2Oc3cc(C#CCC(C)C)ccc3S(=O)(=O)N([C@@H](C)CO)C[C@H]2C)cc1	n	n	30.6	n	n	n
COc1ccc2cc(CO)c(Cl)nc2c1	n	n	n	n	x	n
CCOC(=O)c1c(NC(=O)C(NCCN(C)C)c2ccccc2)sc2c1CCCC2 (centres undefined)	29	n	n	n	x	n
OC[C@H]1[C@H](c2ccc(C#Cc3ccccc3)cc2)[C@H]2CN(Cc3cncnc3)CCCCN21	n	n	n	n	n	n
CN1C(=O)c2cc(NC(=O)c3cccc(F)c3)ccc2OC[C@@H]2O[C@@H](CC(=O)N3CCc4ccccc4C3)CC[C@H]21	n	n	n	n	n	n
CCCNC(=O)N1C[C@@H](O)COC[C@H]2O[C@H](CC(=O)NCc3ccc(Cl)c(Cl)c3)CC[C@@H]21	n	n	n	n	n	n
Cc1noc(C)c1NC(=O)Nc1ccc2c(c1)C(=O)N([C@@H](C)CO)C[C@H](C)[C@@H](CN(C)Cc1ccc(Cl)c(Cl)c1)OCCCC[C@H](C)O2	n	n	15.4	n	n	n
N#CCSc1nc2ccccc2c(=O)n1CCCC(=O)NCc1ccco1	n	n	n	n	n	n
CN(C)C(=O)c1cccc(-c2ccc3c(c2)[C@H]2[C@H](CCN2S(=O)(=O)c2ccccc2)[C@@H](CO)N3)c1	n	n	n	n	n	n
C[C@@H]1CN([C@H](C)CO)C(=O)c2cc(NC(=O)CCC(F)(F)F)ccc2O[C@H]1CN(C)Cc1ccc(-c2ccccc2)cc1	n	n	n	n	n	n
O=C(NCc1ccccc1)[C@H]1CCCN1C(=O)[C@H]1CCCN1C(=O)c1cccc2ccccc12	n	n	x	n	n	n
Cc1ccc(S(=O)(=O)N[C@H]2CC[C@H](CCNC(=O)C3CCC3)O[C@H]2CO)cc1	n	n	n	n	n	n
C=CCn1c(CCSCc2ccccc2)n[nH]c1=S	n	n	n	n	n	n
C=C(C)n1c(=O)n(Cc2ccccc2C)c2ccccc21	n	n	n	n	n	-30.8
CCOC(=O)c1c(CS(=O)(=O)c2ccccc2)n(C)c2cc(Br)c(O)c(CN(C)C)c12	n	n	x	n	x	n
C[C@@H]1CN([C@H](C)CO)C(=O)c2cccc(NS(=O)(=O)c3ccc(Cl)cc3)c2O[C@@H]1CN(C)Cc1ccccc1	n	n	n	n	n	n
CO[C@H]1CN(C)C(=O)c2ccc(NC(=O)CC(F)(F)F)cc2OC[C@@H](C)N(C(C)=O)C[C@@H]1C	n	n	x	n	n	n
CCNC(=O)CSc1nnc(-c2cccs2)o1	n	n	17.8	n	x	n
CCCCC(=O)N1CCN(c2nc3ccc(Br)cc3s2)CC1	n	n	n	n	x	-20
COc1cc(F)ccc1-c1cc(C(=O)NCc2ccc(C(F)(F)F)cc2)[nH]n1	n	n	x	n	n	n
COc1ccc(NC(=O)Nc2ccc3c(c2)CC(=O)N([C@@H](C)CO)C[C@H](C)[C@@H](CN(C)Cc2ccc(Oc4ccccc4)cc2)O3)cc1	n	n	23	n	n	n
COc1cc(C(=O)NC(C)c2cc(C)ccc2C)ccc1OCC(=O)N1CCOCC1 (centres undefined)	n	n	n	n	144.3	n
CC1(C)c2ccccc2C(=O)c2ccccc21	n	n	x	n	n	-22.0
SMILES	AF4-AF9 inh	ERAP1 inh	SIRT5 block	S100A4 MyoIIA	E-selectin induc	Ecoli rRNA inh
O=C(NC12CC3CC(CC(C3)C1)C2)N1CCN(c2ncccn2)CC1	n	x	n	n	n	-20.7
CCc1nc2ccc(C(=O)N3CCN(c4ccc([N+](=O)[O-])cc4)CC3)cc2nc1CC	n	n	n	n	x	-23.0
CCn1nc(C(=O)Nc2cccc(S(=O)(=O)N3CCCC3)c2)c2ccccc2c1=O	n	n	n	n	x	-26.6
COc1ccccc1CNc1ccc([N+](=O)[O-])cc1C	n	n	n	n	x	n
C[C@@H]1CN([C@H](C)CO)C(=O)Cc2cc(NC(=O)Cc3ccccc3)ccc2O[C@H]1CN(C)S(C)(=O)=O	n	n	n	n	68	n
COc1ccc(NC(=O)N(C)C[C@@H]2Oc3ccc(NC(=O)Nc4cccc5ccccc45)cc3C(=O)N([C@H](C)CO)C[C@@H]2C)cc1	n	n	n	n	n	n
O=C1c2cccc3cccc(c23)C(=O)N1c1ccccc1Cl	n	n	n	n	n	-32
O=C(CCCc1ccccc1)c1ccc2c(c1)OCCO2	n	n	n	n	x	-30
N#Cc1cccc(C#N)c1Oc1ccc(S(=O)(=O)Nc2ccccc2)cc1	n	n	n	n	x	x
COCCCn1c(=O)/c(=C\c2ccc(OC(F)F)c(OC)c2)s/c1=C(/C#N)C(N)=O	n	x	n	n	n	n
CCCN(C)C[C@H]1OCCCC[C@@H](C)Oc2ccc(NS(C)(=O)=O)cc2C(=O)N([C@@H](C)CO)C[C@H]1C	n	n	n	n	n	n
CCCCn1nc(NC(=O)CC(C)C)c2cc3cc(OC)ccc3nc21	n	n	n	n	55.6	n
COC(=O)c1cn(CC(=O)N2CCN(c3ccccc3)CC2)nn1	n	n	n	n	x	x
COc1ccc(NC(=O)N(C)C[C@@H]2Oc3cc(C#CCC(C)C)ccc3S(=O)(=O)N([C@H](C)CO)C[C@@H]2C)cc1	n	n	30.8	n	n	n
Cc1ccc(S(=O)(=O)N(C)C[C@H]2OCCCC[C@H](C)Oc3ccc(NS(=O)(=O)c4ccc(Cl)cc4)cc3C(=O)N([C@H](C)CO)C[C@@H]2C)cc1	n	n	24	n	n	n
CCNC(=O)[C@@H]1[C@@H](CO)[C@@H]2Cn3c(cccc3=O)[C@H]1N2C(=O)c1ccc(F)cc1	n	n	n	n	n	n
Nc1cnccc1C(=O)O	n	n	n	79.7	x	n
O=C(Nn1c(COc2ccccc2)nc2ccccc2c1=O)C(Cl)(Cl)Cl	n	n	n	n	n	-15
C[C@H](CO)N1C[C@H](C)[C@H](CN(C)CC2CCCCC2)Oc2ccc(NC(=O)c3ccncc3)cc2C1=O	n	n	x	n	n	n
CO[C@H]1CN(C)C(=O)c2cc(NS(=O)(=O)c3ccccc3)ccc2OC[C@H](C)N(Cc2cccnc2)C[C@H]1C	n	n	n	n	n	n

High-throughput results deposited in PubChem BioAssay by Broad Institute.
